According to ChEMBL document CHEMBL4765345, “Design, synthesis, and biological evaluation of dual targeting inhibitors of histone deacetylase 6/8 and bromodomain BRPF1” (Eur J Med Chem, 2020):

How the values were obtained:
THP-1 [1] = test: Antiproliferative activity against human THP-1 assessed as reduction in cell growth at 20 uM by CellTiter-non radioactive cell proliferation assay; format: functional
HEK293 = test: Cytotoxicity against human HEK293 assessed as reduction in cell viability incubated for 24 hrs by AlamarBlue assay; format: cell-based; conditions: hek293, 24 h
In short: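 HEK293 cells were grown at 37 °C under 5% CO2 in DMEM with 10% FCS and 5 mM glutamine and seeded at 1.5 x 10³ cells per well. Compound at 50 μM was added at once. After 24 h AlamarBlue was added for another 21 h, and fluorescence was read at Ex 560/Em 590 nm. Triplicates over three independent experiments.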

Histone deacetylase 1 = Histone deacetylase 1 (Homo sapiens, UniProt Q13547); test: Inhibition of recombinant human HDAC1 at 1 uM using Z-(Ac)Lys-AMC as substrate after 90 mins by fluorescence based micro plate assay
In short: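 Recombinant human HDAC1 or HDAC6 incubated 90 min at 37 °C with 10.5 μM ZMAL (Z-(Ac)Lys-AMC) and increasing inhibitor concentrations, using a homogeneous fluorescence assay. Fluorescence read at Ex 390/Em 460 nm.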

THP-1 [2] = test: Antiproliferative activity against human THP-1 assessed as reduction in cell growth at 4 uM by CellTiter-non radioactive cell proliferation assay; format: functional
HL-60 = test: Antiproliferative activity against human HL60 assessed as reduction in cell growth at 20 uM by CellTiter-non radioactive cell proliferation assay; format: functional
Histone deacetylase 8 = molecular target: T1, Histone deacetylase 8 (Homo sapiens, UniProt Q9BY41); test: Inhibition of human recombinant HDAC8 using H2N-Arg-His-Lys(Ac)-Lys(Ac)-AMC as substrate after 90 mins by fluorescence based micro plate assay
T1 sequence (Q9BY41 whole entry): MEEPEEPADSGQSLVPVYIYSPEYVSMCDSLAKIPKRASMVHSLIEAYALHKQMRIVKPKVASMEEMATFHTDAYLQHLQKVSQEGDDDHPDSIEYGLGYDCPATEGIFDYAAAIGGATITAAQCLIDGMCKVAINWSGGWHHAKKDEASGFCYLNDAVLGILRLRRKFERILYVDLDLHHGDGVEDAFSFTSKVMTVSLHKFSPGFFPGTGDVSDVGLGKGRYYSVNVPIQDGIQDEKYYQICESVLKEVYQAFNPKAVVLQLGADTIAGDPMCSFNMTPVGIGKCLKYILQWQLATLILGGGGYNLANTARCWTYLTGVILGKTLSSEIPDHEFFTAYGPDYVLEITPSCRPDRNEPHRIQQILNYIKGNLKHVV

Histone deacetylase 1, sequence (Q13547 whole entry): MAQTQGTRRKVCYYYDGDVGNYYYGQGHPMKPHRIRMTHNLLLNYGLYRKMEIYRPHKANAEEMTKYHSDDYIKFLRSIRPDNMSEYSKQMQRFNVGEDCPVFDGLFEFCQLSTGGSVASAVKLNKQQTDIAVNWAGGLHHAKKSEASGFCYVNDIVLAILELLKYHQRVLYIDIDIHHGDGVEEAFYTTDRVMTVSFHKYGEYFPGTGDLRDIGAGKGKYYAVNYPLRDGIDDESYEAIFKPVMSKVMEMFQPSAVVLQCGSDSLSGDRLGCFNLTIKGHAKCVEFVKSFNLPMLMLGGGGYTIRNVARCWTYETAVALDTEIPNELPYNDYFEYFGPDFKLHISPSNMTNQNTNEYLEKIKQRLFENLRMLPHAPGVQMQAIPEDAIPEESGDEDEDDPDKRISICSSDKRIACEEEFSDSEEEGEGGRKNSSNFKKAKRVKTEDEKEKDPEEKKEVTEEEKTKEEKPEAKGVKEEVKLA

For COc1ccc(C(=O)NO)cc1S(=O)(=O)Nc1ccc2c(c1)cc(C)c(=O)n2C, the inhibition at 20 µM (THP-1 [1]) was 32%, the Activity (HEK293) was “Non-Toxic” and the inhibition (Histone deacetylase 1) was 6%. The inhibition at 4 µM (THP-1 [2]) was 0%, the inhibition at 20 µM (HL-60) was 10% and the IC50 (Histone deacetylase 8) was 443 nM.
